From ChEMBL document CHEMBL4351001, “2-Aminoimidazole-based antagonists of the 5-HT6 receptor - A new concept in aminergic GPCR ligand design” (Eur J Med Chem, 2019)
Active and inactive are the calls of the source. The calls are words filed in the database; no cut-off is given here.

Columns and labels:
[1] = target: T1, Muscarinic acetylcholine receptor M5 (Homo sapiens) (UniProt P08912); assay: Displacement of [3H]4-DAMP from human recombinant muscarinic M5 receptor at 10^-6 M measured after 60 mins by scintillation counter method relative to control
T1 sequence (whole entry): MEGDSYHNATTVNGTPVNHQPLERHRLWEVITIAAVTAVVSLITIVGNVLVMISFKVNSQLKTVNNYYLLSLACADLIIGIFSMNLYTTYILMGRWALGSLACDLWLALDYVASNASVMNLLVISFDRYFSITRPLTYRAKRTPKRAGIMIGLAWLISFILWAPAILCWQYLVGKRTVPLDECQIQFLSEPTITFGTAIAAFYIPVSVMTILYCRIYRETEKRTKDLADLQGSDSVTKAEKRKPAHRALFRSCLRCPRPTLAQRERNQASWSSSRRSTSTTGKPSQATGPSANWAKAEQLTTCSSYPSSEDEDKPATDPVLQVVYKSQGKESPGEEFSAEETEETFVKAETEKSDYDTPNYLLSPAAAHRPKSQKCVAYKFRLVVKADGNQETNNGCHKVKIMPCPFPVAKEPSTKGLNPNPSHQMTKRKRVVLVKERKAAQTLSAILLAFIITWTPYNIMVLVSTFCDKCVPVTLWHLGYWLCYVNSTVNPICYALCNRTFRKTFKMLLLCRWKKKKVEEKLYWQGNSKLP

[2] = target: T2, Alpha-1A adrenergic receptor (Rattus norvegicus) (UniProt P43140); assay: Displacement of [3H] prazosin from rat alpha 1A adrenergic receptor at 10^-6 M measured after 60 mins by scintillation counter method relative to control
T2 sequence (whole entry): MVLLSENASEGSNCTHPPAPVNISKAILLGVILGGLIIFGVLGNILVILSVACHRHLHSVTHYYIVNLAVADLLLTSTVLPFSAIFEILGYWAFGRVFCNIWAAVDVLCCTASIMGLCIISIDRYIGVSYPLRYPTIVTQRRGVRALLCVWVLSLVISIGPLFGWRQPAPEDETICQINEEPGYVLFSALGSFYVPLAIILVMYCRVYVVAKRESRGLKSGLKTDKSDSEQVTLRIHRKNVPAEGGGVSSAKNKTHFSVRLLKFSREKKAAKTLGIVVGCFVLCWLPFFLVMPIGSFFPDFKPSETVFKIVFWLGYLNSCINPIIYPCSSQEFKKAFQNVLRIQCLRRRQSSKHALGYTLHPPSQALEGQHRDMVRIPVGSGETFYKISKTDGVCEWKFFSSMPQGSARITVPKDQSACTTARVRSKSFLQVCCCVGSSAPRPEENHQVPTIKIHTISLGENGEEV

[3] = target: T3, Muscarinic acetylcholine receptor M1 (Homo sapiens) (UniProt P11229); assay: Displacement of [3H] pirenzepine from human recombinant muscarinic M1 receptor at 10^-6 M measured after 60 mins by scintillation counter method relative to control
T3 sequence (whole entry): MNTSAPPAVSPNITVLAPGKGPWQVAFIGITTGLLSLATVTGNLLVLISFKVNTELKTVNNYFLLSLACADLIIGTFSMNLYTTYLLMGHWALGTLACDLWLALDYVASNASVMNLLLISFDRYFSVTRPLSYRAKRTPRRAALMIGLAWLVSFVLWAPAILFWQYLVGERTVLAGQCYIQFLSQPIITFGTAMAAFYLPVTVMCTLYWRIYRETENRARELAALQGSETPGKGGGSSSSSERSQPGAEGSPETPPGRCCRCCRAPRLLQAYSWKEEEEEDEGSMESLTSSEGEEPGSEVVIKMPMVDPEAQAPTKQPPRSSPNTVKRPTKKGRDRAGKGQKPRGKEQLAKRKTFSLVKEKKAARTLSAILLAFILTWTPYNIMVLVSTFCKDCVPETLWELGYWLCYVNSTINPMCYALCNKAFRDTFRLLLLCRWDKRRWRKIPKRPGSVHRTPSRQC

[4] = target: T4, 5-hydroxytryptamine receptor 2C (Homo sapiens) (UniProt P28335); assay: Displacement of [3H]mesulergine from human recombinant 5HT2C serotonin receptor at 10^-6M incubated for 120 mins by scintillation counter method relative to control
T4 sequence (whole entry): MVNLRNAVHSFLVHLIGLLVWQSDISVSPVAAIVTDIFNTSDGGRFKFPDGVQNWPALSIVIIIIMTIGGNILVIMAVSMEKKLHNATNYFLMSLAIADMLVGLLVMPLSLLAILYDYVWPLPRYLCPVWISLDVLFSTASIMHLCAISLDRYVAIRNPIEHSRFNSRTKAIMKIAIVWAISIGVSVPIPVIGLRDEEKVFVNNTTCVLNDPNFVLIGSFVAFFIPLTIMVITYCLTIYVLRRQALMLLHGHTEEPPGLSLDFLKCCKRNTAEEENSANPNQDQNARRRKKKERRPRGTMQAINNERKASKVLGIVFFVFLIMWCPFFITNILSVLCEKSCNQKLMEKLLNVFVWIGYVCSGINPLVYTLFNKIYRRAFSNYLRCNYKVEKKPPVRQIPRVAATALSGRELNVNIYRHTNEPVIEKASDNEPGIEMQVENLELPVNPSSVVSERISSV

[5] = target: 5-hydroxytryptamine receptor 2B (Homo sapiens) (UniProt P41595); assay: Displacement of [3H] mesulergine from human recombinant 5HT2B receptor at 10^-6 M measured after 60 mins by scintillation counting method relative to control
[6] = target: 5-hydroxytryptamine receptor 2A (Homo sapiens, UniProt P28223); assay: Displacement of [3H]ketanserin from human 5HT2A receptor expressed in CHOK1 cells incubated for 1 hr by liquid scintillation counter method; format: cell-based; conditions: read-out: Ki
[7] = target: T5, 5-hydroxytryptamine receptor 1A (Homo sapiens, UniProt P08908); assay: Displacement of [3H]-8-OH-DPAT from human 5HT1A receptor expressed in HEK293 cells incubated for 1 hr by liquid scintillation counter method; format: cell-based; conditions: read-out: Ki
T5 sequence (P08908 whole entry): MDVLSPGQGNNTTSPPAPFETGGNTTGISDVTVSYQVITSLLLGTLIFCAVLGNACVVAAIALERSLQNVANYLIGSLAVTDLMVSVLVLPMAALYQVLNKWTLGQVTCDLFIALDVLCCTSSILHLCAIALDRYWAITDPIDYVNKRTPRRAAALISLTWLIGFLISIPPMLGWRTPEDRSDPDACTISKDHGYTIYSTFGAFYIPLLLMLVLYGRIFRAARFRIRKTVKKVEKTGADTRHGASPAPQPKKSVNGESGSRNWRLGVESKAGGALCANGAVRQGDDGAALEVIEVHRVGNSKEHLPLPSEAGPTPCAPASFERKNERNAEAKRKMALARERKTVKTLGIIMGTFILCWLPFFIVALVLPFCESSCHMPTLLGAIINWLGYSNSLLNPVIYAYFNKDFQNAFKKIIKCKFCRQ
Outline: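 HEK293 cells stably expressing human 5-HT1AR; membranes in 50 mM Tris–HCl, 0.1 mM EDTA, 4 mM MgCl2, 10 μM pargyline, 0.1% ascorbate; incubated 1 h at room temperature, then filtered. Nonspecific binding defined with 10 μM 5-HT.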

in vitro [8] = conditions: rat, microsomes
Rattus norvegicus = assay: Reversal of scopolamine induced cognitive impairment impairment in Sprague-Dawley rat at 1 mg/kg, po pre treated for 2 hrs followed by scopolamine addition further treated for 30 mins and measured after 1 hr by novel object recognition test; format: functional, organism-based
Outline: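 Male Sprague–Dawley rats (~250 g); open-field habituation 5 min 24 h before test. Compounds p.o. 120 min and scopolamine 1.25 mg/kg i.p. 30 min before 3-min familiarization trial; 3-min recognition trial 1 h later. Exploration video-tracked; discrimination index computed; one-way ANOVA with Newman–Keuls; n = 9–10 per group; mean ± SEM.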

in vitro [9] = conditions: rat, microsomes; remark: listed apart in the source
[10] = Solubility of compound in water; format: physicochemical; conditions: water; read-out: solubility
hERG (KCNH2) = hERG (KCNH2) (Homo sapiens, UniProt Q12809); assay: Displacement of [3H] dofetilide from human recombinant ERG at 10^-6 M measured after 60 mins by scintillation counting method relative to control; conditions: probe [3H]dofetilide
Sequence of hERG (KCNH2) (Q12809 whole entry): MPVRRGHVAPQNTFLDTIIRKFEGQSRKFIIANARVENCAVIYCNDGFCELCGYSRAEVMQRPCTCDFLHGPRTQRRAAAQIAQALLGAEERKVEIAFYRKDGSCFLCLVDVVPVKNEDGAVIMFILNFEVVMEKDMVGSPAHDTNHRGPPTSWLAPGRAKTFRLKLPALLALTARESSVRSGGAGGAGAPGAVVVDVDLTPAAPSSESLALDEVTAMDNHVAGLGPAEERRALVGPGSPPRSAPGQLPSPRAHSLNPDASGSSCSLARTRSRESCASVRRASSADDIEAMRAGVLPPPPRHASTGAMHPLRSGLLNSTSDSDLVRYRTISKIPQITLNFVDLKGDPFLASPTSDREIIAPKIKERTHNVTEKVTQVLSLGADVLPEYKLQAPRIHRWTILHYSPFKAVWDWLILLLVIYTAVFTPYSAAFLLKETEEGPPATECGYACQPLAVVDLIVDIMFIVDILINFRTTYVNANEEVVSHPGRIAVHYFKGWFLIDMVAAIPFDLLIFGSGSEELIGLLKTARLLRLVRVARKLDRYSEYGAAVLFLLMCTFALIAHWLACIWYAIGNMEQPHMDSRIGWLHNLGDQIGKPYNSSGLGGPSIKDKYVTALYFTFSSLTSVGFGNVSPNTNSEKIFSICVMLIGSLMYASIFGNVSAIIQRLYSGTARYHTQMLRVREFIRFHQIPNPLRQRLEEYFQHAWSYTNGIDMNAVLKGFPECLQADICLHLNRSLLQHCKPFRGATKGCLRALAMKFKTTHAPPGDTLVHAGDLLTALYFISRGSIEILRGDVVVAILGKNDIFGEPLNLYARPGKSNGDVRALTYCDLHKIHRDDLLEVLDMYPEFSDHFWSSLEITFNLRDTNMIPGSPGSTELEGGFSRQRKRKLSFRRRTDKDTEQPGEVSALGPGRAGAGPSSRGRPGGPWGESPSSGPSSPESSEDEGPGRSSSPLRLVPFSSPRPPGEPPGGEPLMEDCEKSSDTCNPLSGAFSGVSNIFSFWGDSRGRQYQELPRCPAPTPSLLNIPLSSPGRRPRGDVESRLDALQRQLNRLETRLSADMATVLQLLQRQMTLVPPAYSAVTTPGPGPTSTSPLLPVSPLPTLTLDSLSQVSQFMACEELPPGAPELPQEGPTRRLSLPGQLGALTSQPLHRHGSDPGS

Sequence of 5-hydroxytryptamine receptor 2A (P28223 whole entry): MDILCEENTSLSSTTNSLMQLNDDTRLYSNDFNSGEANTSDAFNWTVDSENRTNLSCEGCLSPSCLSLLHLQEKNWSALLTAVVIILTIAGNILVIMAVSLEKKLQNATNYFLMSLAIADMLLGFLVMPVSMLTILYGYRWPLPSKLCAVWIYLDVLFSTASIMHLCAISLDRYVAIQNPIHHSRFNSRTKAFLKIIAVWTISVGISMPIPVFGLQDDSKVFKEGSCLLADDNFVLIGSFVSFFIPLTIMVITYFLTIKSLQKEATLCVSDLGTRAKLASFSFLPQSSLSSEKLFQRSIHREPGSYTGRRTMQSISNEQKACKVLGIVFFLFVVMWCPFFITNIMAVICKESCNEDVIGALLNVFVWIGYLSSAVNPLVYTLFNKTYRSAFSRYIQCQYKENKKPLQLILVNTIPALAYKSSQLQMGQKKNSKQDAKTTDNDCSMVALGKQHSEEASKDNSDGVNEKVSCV
Sequence of 5-hydroxytryptamine receptor 2B (Homo sapiens) (P41595 whole entry): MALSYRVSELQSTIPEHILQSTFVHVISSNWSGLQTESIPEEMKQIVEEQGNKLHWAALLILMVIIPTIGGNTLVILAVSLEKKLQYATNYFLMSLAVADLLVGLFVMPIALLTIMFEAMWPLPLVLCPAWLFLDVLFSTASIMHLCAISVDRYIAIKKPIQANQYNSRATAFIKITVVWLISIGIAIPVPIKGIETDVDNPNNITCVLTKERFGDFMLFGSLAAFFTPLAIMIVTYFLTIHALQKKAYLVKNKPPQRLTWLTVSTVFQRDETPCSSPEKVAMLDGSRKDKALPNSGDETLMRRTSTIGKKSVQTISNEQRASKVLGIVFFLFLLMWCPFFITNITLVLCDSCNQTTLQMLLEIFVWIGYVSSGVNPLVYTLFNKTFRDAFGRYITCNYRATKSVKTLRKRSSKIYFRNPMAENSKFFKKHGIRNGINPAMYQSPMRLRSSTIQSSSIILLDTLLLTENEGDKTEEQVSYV

SMILES | inhibition [1] [%] | inhibition [2] [%] | inhibition [3] [%] | inhibition [4] [%] | inhibition [5] [%] | Ki [6] [nM] | Ki [7] [nM] | microsomal CLint (in vitro [8]) [µL/min/mg] | Activity (Rattus norvegicus) | half-life (in vitro [9]) [h] | solubility [10] [µg/mL] | inhibition at 1 h, 1 µM (hERG (KCNH2)) [%]
Cc1nc(N)[nH]c1-c1cn(S(=O)(=O)c2ccccc2)c2ccccc12 | 7.6 | 12.2 | 3.8 | 71.6 | 4.5 | 100 | > 10000 | – | – | – | – | –
COc1ccc2c(c1)c(-c1cnc(N)[nH]1)cn2S(=O)(=O)c1ccccc1 | 5.6 | 33.1 | 6.7 | 82 | 1.7 | 794 | > 10000 | – | – | – | – | –
COc1cc2c(cc1OC)C(=O)C(CC1CCN(Cc3ccccc3)CC1)C2 (centres undefined) [DONEPEZIL] | – | – | – | – | – | – | – | 17.6 | Active | 1.32 | – | –
CC(=O)Nc1nc(C)c(-c2cn(S(=O)(=O)c3ccccc3)c3ccccc23)[nH]1.Cl | – | – | – | – | – | – | – | – | – | – | 100 to 10000 | 2.4
